In ChEMBL document CHEMBL4411315, “Discovery of Novel Dual Histone Deacetylase and Mammalian Target of Rapamycin Target Inhibitors as a Promising Strategy for Cancer Therapy” (J Med Chem, 2019):
Activity calls are given as the source filed them. The rule behind the calls is not given here.

How the values were obtained:
[1] = system: MV4-11; assay: Induction of apoptosis in human MV4-11 cells assessed as viable cells at 320 nM after 48 hrs by Annexin V-FITC/propidium iodide staining-based flow cytometric analysis (reference value: 84.1%); format: functional; conditions: MV4-11, 48 h, read-out: Activity
[2] = system: MM1.S; assay: Induction of apoptosis in human MM1S cells assessed as necrotic cells at 80 nM after 48 hrs by Annexin V-FITC/propidium iodide staining-based flow cytometric analysis (reference value: 0.32%); format: functional
[3] = system: MV4-11; assay: Antiproliferative activity against human MV4-11 cells after 72 hrs by MTT assay; format: functional, cell-based; conditions: MV4-11, 72 h
[4] = system: MV4-11; assay: Induction of apoptosis in human MV4-11 cells assessed as viable cells at 80 nM after 48 hrs by Annexin V-FITC/propidium iodide staining-based flow cytometric analysis (reference value: 84.1%); format: functional; conditions: MV4-11, 48 h, read-out: Activity
[5] = system: MV4-11; assay: Cell cycle arrest in human MV4-11 cells assessed as accumulation at G2/M phase at 2.5 nM after 24 hrs by propidium iodide/RNase staining-based FACS analysis (reference value: 18.79%); format: functional
[6] = molecular target: Histone deacetylase 7 (Homo sapiens, UniProt Q8WUI4); assay: Inhibition of recombinant full length N-terminal GST-tagged human HDAC7 expressed in baculovirus expression system using Ac-peptide-AMC as substrate preincubated for 15 mins followed by substrate addition and measured after 1 hr by fluorescence assay
Sequence of Histone deacetylase 7 (Q8WUI4 whole entry): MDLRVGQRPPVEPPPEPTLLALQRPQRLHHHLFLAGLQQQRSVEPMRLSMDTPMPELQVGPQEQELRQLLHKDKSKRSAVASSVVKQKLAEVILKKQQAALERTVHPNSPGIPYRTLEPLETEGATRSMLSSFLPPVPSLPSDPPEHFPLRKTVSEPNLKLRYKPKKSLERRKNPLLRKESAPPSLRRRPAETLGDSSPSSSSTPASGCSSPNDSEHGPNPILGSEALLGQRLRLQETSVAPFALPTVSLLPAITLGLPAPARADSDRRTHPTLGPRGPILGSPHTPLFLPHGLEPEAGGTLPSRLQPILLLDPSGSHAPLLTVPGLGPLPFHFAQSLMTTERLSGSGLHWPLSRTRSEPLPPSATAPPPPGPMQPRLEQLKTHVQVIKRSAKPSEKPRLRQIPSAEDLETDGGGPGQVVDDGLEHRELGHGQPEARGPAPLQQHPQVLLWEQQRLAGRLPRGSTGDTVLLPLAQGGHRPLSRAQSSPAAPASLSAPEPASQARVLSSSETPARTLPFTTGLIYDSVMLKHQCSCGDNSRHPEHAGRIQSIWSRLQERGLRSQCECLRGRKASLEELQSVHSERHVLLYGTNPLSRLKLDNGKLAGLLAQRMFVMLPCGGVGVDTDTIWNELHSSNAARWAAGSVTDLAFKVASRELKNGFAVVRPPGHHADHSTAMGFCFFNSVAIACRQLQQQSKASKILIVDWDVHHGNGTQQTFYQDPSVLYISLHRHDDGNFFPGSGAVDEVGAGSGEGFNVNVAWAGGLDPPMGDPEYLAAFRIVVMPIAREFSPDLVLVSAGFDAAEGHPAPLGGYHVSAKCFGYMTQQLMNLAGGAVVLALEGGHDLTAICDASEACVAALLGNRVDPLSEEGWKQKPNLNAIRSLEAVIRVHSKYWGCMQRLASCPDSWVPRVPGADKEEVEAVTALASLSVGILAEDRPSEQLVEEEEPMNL

[7] = molecular target: Serine/threonine-protein kinase mTOR (Homo sapiens, UniProt P42345); assay: Inhibition of mTOR in human MV4-11 cells assessed as decrease in Akt phosphorylation at S473 residues at 0.01 to 10 uM after 24 hrs by Western blot analysis; format: cell-based
Summary of the method: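 Treatment of MV4-11 cells lasted 24 h at 0.01, 0.1, 1 and 10 μM. Lysis in RIPA buffer and BCA quantitation, then 30 μg protein by SDS-PAGE, PVDF transfer, 5% milk block, primary antibody overnight at 4 °C, HRP secondary 1 h and ECL detection. p-p70S6K (T389), p-4EBP1 (S65), p-Akt (S473) and p-ERK were probed.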

[8] = molecular target: Histone deacetylase 4 (Homo sapiens, UniProt P56524); assay: Inhibition of recombinant full length human HDAC4 expressed in baculovirus infected sf9 cells using Ac-peptide-AMC as substrate preincubated for 15 mins followed by substrate addition and measured after 1 hr by fluorescence assay
Sequence of Histone deacetylase 4 (P56524 whole entry): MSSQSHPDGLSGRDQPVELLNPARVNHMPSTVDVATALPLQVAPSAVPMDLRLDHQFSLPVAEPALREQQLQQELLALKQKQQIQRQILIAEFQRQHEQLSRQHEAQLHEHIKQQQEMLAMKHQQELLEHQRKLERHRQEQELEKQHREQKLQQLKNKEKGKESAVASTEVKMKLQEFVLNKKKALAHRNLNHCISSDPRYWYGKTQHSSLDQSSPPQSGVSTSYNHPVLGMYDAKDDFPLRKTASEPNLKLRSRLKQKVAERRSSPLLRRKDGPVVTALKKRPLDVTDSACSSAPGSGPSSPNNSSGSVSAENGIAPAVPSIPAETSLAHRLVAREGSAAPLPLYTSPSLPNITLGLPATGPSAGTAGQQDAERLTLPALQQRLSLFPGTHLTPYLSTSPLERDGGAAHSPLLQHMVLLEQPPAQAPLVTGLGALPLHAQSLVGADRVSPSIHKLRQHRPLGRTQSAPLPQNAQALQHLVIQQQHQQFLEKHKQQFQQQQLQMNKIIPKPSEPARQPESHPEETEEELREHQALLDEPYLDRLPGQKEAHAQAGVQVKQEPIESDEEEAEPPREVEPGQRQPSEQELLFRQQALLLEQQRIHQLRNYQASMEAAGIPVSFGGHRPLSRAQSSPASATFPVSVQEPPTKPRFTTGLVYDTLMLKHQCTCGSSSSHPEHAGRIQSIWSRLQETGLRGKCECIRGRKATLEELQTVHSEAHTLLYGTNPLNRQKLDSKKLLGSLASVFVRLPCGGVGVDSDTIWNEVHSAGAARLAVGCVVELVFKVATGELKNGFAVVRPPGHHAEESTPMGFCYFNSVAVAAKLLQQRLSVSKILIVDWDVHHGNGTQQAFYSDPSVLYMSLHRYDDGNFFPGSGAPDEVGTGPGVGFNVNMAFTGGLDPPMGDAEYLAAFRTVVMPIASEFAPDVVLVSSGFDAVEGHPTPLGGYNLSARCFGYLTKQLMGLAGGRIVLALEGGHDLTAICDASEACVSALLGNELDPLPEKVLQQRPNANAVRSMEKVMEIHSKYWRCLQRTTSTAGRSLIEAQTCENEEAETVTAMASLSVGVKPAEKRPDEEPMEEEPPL

[9] = system: MV4-11; assay: Induction of apoptosis in human MV4-11 cells assessed as early apoptotic cells at 40 nM after 48 hrs by Annexin V-FITC/propidium iodide staining-based flow cytometric analysis (reference value: 10.7%); format: functional
[10] = system: MM1.S; assay: Cell cycle arrest in human MM1S cells assessed as accumulation at G0/G1 phase at 2.5 nM after 24 hrs by propidium iodide/RNase staining-based FACS analysis (reference value: 49.22%); format: functional
[11] = system: MV4-11; assay: Induction of apoptosis in human MV4-11 cells assessed as early apoptotic cells at 320 nM after 48 hrs by Annexin V-FITC/propidium iodide staining-based flow cytometric analysis (reference value: 10.7%); format: functional
[12] = system: MM1.S; assay: Cell cycle arrest in human MM1S cells assessed as accumulation at G2/M phase at 10 nM after 24 hrs by propidium iodide/RNase staining-based FACS analysis (reference value: 26.29%); format: functional
[13] = system: MV4-11; assay: Induction of apoptosis in human MV4-11 cells assessed as late apoptotic cells at 20 nM after 48 hrs by Annexin V-FITC/propidium iodide staining-based flow cytometric analysis (reference value: 5.03%); format: functional
[14] = system: MV4-11; assay: Cell cycle arrest in human MV4-11 cells assessed as accumulation at S phase at 10 nM after 24 hrs by propidium iodide/RNase staining-based FACS analysis (reference value: 36.42%); format: functional
[15] = system: OCI-AML-3; assay: Antiproliferative activity against human OCI-AML3 cells after 72 hrs by MTT assay; format: functional, cell-based; conditions: OCI-AML-3, 72 h
[16] = molecular target: Protein deacetylase HDAC6 (Homo sapiens) (UniProt Q9UBN7); assay: Inhibition of HDAC6 in human MV4-11 cells assessed as increase in alpha-tubulin acetylation after 6 hrs by Western blot analysis; format: cell-based
Sequence of Protein deacetylase HDAC6 (Homo sapiens) (Q9UBN7 whole entry): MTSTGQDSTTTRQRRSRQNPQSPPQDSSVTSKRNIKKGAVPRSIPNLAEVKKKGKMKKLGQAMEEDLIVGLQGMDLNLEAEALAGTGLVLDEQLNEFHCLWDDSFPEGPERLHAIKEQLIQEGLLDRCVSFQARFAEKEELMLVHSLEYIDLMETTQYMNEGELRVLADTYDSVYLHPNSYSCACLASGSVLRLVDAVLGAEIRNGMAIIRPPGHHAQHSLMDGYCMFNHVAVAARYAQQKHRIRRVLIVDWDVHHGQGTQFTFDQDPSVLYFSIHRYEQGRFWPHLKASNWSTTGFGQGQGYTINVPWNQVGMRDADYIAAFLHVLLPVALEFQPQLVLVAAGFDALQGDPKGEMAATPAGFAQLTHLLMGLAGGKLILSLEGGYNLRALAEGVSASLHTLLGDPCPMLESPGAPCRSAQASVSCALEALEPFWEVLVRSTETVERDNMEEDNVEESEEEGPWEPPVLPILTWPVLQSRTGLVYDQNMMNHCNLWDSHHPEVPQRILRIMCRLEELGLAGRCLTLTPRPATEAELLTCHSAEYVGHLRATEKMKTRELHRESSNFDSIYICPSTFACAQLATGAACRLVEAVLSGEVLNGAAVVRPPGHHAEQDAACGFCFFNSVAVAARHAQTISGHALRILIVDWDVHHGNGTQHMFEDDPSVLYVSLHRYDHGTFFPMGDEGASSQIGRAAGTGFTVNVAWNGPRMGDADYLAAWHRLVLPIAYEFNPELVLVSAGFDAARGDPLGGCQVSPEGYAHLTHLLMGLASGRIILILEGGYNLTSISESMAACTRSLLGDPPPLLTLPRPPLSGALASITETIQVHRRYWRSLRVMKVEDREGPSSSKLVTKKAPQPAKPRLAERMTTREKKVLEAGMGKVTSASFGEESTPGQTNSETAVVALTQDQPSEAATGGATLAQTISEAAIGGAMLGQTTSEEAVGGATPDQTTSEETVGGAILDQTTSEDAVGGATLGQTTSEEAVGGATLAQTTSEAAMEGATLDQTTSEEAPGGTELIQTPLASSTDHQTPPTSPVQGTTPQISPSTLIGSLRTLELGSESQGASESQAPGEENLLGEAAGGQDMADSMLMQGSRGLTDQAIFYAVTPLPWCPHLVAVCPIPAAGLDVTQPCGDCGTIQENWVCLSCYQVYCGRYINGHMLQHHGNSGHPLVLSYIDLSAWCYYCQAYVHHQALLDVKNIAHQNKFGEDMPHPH
Summary of the method: (§1)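 MV4-11 cells treated 6 h at 0.01, 0.1 or 1 μM. Whole-cell protein extracted in RIPA buffer and quantified by BCA. 30 μg protein run on SDS-PAGE and transferred to PVDF. Blocked 1 h in 5% milk, primary antibody overnight at 4 °C, HRP secondary 1 h, ECL detection. Acetyl-histone H3 and acetyl-α-tubulin probed, with GAPDH as loading control.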

[17] = system: MM1.S; assay: Induction of apoptosis in human MM1S cells assessed as necrotic cells at 10 nM after 48 hrs by Annexin V-FITC/propidium iodide staining-based flow cytometric analysis (reference value: 0.32%); format: functional
[18] = Toxicity against NOD/SCID mouse xenografted with human MV4-11 cells assessed as effect on body weight at 10 mg/kg, iv administered every 2 days for 6 days; format: organism-based; conditions: in vivo
Summary of the method: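 MV4-11 cells (10^7 in 100 μL serum-free IMDM) were injected s.c. into the right flank of female NOD/SCID mice aged 5-6 weeks. Groups of 6 were randomised at 100-200 mm3. Dosing was i.v. every 2 days in physiological saline containing 2.5% DMSO and 10% cyclodextrin, pH 9. Tumours were measured by caliper every 2 days. Survivors were counted.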

[19] = system: MM1.S; assay: Induction of apoptosis in human MM1S cells assessed as early apoptotic cells at 160 nM after 48 hrs by Annexin V-FITC/propidium iodide staining-based flow cytometric analysis (reference value: 0.38%); format: functional
[20] = system: MV4-11; assay: Induction of apoptosis in human MV4-11 cells assessed as late apoptotic cells at 320 nM after 48 hrs by Annexin V-FITC/propidium iodide staining-based flow cytometric analysis (reference value: 5.03%); format: functional
[21] = molecular target: Histone deacetylase 1/2/3 (Homo sapiens) (UniProt Q13547+O15379+Q92769); assay: Inhibition of HDAC1/2/3 in human MV4-11 cells assessed as increase in H3 acetylation after 6 hrs by Western blot analysis; format: cell-based; summary of the method: as §1
[22] = system: MM1.S; assay: Induction of apoptosis in human MM1S cells assessed as early apoptotic cells at 80 nM after 48 hrs by Annexin V-FITC/propidium iodide staining-based flow cytometric analysis (reference value: 0.38%); format: functional
[23] = system: MV4-11; assay: Cell cycle arrest in human MV4-11 cells assessed as accumulation at G0/G1 phase at 10 nM after 24 hrs by propidium iodide/RNase staining-based FACS analysis (reference value: 44.79%); format: functional
[24] = molecular target: Histone deacetylase 11 (Homo sapiens, UniProt Q96DB2); assay: Inhibition of recombinant full length N-terminal GST-tagged human HDAC11 expressed in baculovirus expression system using Ac-peptide-AMC as substrate preincubated for 15 mins followed by substrate addition and measured after 1 hr by fluorescence assay
Sequence of Histone deacetylase 11 (Q96DB2 whole entry): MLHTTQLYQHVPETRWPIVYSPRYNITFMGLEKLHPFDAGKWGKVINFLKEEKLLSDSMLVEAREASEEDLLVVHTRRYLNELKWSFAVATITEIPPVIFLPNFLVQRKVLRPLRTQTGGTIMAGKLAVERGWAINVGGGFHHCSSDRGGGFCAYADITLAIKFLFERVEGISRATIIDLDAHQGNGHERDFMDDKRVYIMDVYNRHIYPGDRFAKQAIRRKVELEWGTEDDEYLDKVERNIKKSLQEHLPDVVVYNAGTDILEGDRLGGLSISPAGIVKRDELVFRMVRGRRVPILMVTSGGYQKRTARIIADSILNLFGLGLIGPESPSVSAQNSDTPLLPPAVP

[25] = system: MV4-11; assay: Induction of apoptosis in human MV4-11 cells assessed as necrotic cells at 160 nM after 48 hrs by Annexin V-FITC/propidium iodide staining-based flow cytometric analysis (reference value: 0.17%); format: functional
[26] = system: MV4-11; assay: Induction of apoptosis in human MV4-11 cells assessed as viable cells at 160 nM after 48 hrs by Annexin V-FITC/propidium iodide staining-based flow cytometric analysis (reference value: 84.1%); format: functional; conditions: MV4-11, 48 h, read-out: Activity

In the case of `C[C@@H]1CN(C(=O)Nc2ccc(-c3nc(N4CCOCC4)c4cnn(CCCCCCC(=O)NO)c4n3)cc2)CCO1`, the viability at 0.32 µM [1] is reported as 2.57%, the Activity [2] is reported as 1.78% and the IC50 [3] is reported as 4.05 nM. For the same compound, the viability at 0.08 µM [4] was 4.09%, the Activity [5] was 18.2% and the IC50 [6] was greater than 1000 nM. For the same compound, the inhibition [7] was “Active”, the IC50 [8] was greater than 1000 nM and the Activity [9] was 37.4%. It also gave an Activity [10] of 52.62%, an Activity [11] of 27.5% and an Activity [12] of 20.43%. It also gave an Activity [13] of 38.4%, an Activity [14] of 23.42% and an IC50 [15] of 9.98 nM. The inhibition [16] was “Dose-dependent effect”, the Activity [17] was 0.31% and the Activity [18] was “Non-Toxic”. The Activity [19] was 19.6%, the Activity [20] was 68.3% and the inhibition [21] was “Dose-dependent effect”. It also gave an Activity [22] of 7.95%, an Activity [23] of 65.4% and an IC50 [24] greater than 1000 nM. The Activity [25] was 1.13% and the viability at 0.16 µM [26] was 2.29%.
